Test results reported in PubChem BioAssay AID588575 (Sanford-Burnham Center for Chemical Genomics, 2011).
pIC50: −log10 of the molar value. Active and inactive are the calls of the source.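 The calls were made as follows: active = IC50 at or below 20 µM; inactive = the rest.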

What follows are molecules tested against Bcl-2-like protein 10 (Homo sapiens) (UniProt Q9HD36) (assay: Bcl-B inhibitors displacing Bim peptide, SAR follow-up, biochemical, fluorescence polarization, GST-Bcl-B, FITC-Bim (AID 588575)).
Summary of the method: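 material = recombinant GST-Bcl-B protein without C-terminal transmembrane region | probe or stimulus = FITC-Bim peptide probe | compound dosing = 10 concentrations, 2-fold steps | schedule = 20 min at 4 °C preincubation, 10 min probe step at room temperature | detection = fluorescence polarization, excitation 485 nm, emission 530 nm | evaluation = IC50 via sigmoidal curve fitting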

Chain of Bcl-2-like protein 10 (Homo sapiens) (Q9HD36 whole entry, looked up): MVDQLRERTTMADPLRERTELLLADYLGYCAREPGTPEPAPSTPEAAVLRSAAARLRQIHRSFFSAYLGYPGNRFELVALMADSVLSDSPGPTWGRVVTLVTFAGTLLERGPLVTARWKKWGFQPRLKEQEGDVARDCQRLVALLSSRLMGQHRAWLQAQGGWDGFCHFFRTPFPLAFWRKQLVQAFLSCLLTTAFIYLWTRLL

Compound	IC50	pIC50
O=c1c2c(n3nnnc3n1-c1ccccc1)-c1ccccc1CC21CCCC1	> 20 µM (inactive)	–
COc1ccc(Cn2c(=O)c3c(n4nnnc24)-c2cc(C)ccc2CC3(C)C)cc1	–	5.40
O=C1CC(c2ccccc2F)c2c(n3ncnc3[nH]c2=O)N1 (stereo not drawn)	> 20 µM (inactive)	–
O=c1c2c(n3nnnc3n1Cc1ccc(Cl)cc1)-c1ccccc1CC21CCCC1	–	5.68
c1ccc(OCc2nc3c4c(ncn3n2)-c2ccccc2CC42CCCC2)cc1	> 20 µM (inactive)	–
O=c1c2ccccc2nc2n1C1(CCCC1)Cc1ccccc1-2	> 20 µM (inactive)	–
COc1ccc2c(c1)-c1c(c(=O)n(Cc3ccc(F)cc3)c3nnnn13)C(C)(C)C2	> 20 µM (inactive)	–
CC1(C)Cc2ccccc2-c2c1c(=O)n(Cc1ccccc1)c1nncn21	> 20 µM (inactive)	–
Cc1ccc2c(c1)-c1c(c(=O)n(Cc3ccc(Cl)cc3)c3nnnn13)C1(CCCCC1)C2	> 20 µM (inactive)	–
O=c1c2c(n3cnnc3n1C1CCCCC1)-c1ccccc1CC21CCCCC1	> 20 µM (inactive)	–
O=C1CC(c2ccc(F)cc2)CC2=C1C(c1cccc(Cl)c1)n1ncnc1N2 (stereo not drawn)	> 20 µM (inactive)	–
O=c1c2c(n3nnnc3n1Cc1ccc(F)cc1)-c1ccccc1CC21CCCC1	–	5.81
O=c1c2ccccc2nc2n1C1(CCCCC1)Cc1ccccc1-2	> 20 µM (inactive)	–
O=c1c2c(n3nnnc3n1Cc1ccccc1)-c1ccccc1CC21CCCC1	–	5.48
COc1ccc2c(c1)-c1c(c(=O)n(Cc3ccc(F)cc3)c3nncn13)C(C)(C)C2	> 20 µM (inactive)	–
Cc1ccc2c(c1)-c1c(c(=O)n(Cc3ccccc3)c3nncn13)C1(CCCCC1)C2	–	5.31
O=c1c2cnc3nc(-c4ccccc4)nn3c2ccn1CCc1cnc[nH]1	> 20 µM (inactive)	–
O=c1c2c(-c3ccccc3)n3ncnc3nc2ccn1-n1cnnc1	> 20 µM (inactive)	–
Cc1ccc2c(c1)-c1c(c(=O)n(Cc3ccc(F)cc3)c3nncn13)C1(CCCCC1)C2	–	6.22
O=c1c2c(-c3ccccc3)n3ncnc3nc2ccn1-c1ccccc1	> 20 µM (inactive)	–

Compound	IC50	pIC50
CC1CC(=O)C2=C(C1)Nc1ncnn1C2c1cccnc1 (stereo not drawn)	> 20 µM (inactive)	–
COc1ccc2c(c1)-c1c(c(=O)n(Cc3ccccc3)c3nncn13)C1(CCCC1)C2	> 20 µM (inactive)	–
O=c1c2c(nc3n1CCS3)-c1ccccc1CC21CCCCC1	> 20 µM (inactive)	–
CC1(C)Cc2ccccc2-c2nc3nn[nH]n3c(=O)c21	> 20 µM (inactive)	–
O=c1c2c(n3cnnc3n1Cc1ccccc1)-c1ccccc1CC21CCCCC1	> 20 µM (inactive)	–
COc1ccc(Cn2c(=O)c3c(n4cnnc24)-c2cc(C)ccc2CC3(C)C)cc1	–	5.08
CC1(C)CC(n2c(=S)[nH]c3c(c2=O)C2(CCCC2)Cc2ccccc2-3)CCO1 (stereo not drawn)	> 20 µM (inactive)	–
O=c1c2c(n3cnnc3n1Cc1ccccc1)-c1ccccc1CC21CCCC1	–	5.28
O=c1c2c(n3nnnc3n1Cc1ccccc1)-c1cc(F)ccc1CC21CCCCC1	–	6.11
O=c1c2c(n3nnnc3n1Cc1ccccc1)-c1ccccc1CC21CCCCC1	–	5.38
Cc1ccc2c(c1)-c1c(c(=O)n(Cc3ccccc3)c3nnnn13)C1(CCCCC1)C2	–	4.87
COc1ccc2c(c1)-c1c(c(=O)n(Cc3ccc(Cl)cc3)c3nnnn13)C1(CCCC1)C2	> 20 µM (inactive)	–
Cn1c(=O)c2c(n3cnnc13)-c1ccccc1CC21CCCC1	> 20 µM (inactive)	–
O=C1CCCC2=C1C(c1cc(Br)ccc1F)n1ncnc1N2 (stereo not drawn)	> 20 µM (inactive)	–
O=c1c2c(nc3[nH]ncn13)-c1ccccc1CC21CCCCC1	> 20 µM (inactive)	–
O=c1[nH]c(CN2CCCC2)nc2c1C1(CCCC1)Cc1ccccc1-2	> 20 µM (inactive)	–
C=C(C)Cn1c(=O)c2c(n3nnnc13)-c1ccccc1CC21CCCC1	> 20 µM (inactive)	–
COc1ccc2c(c1)-c1c(c(=O)n(Cc3ccccc3)c3nnnn13)C(C)(C)C2	–	5.39
O=c1c2c(n3nnnc3n1Cc1ccccc1)-c1cc(F)ccc1CC21CCCC1	> 20 µM (inactive)	–
O=c1c2cnc3ncnn3c2ccn1CCc1cnc[nH]1	> 20 µM (inactive)	–

Compound	IC50	pIC50
Cc1ccc2c(c1)-c1c(c(=O)n(Cc3ccc(Cl)cc3)c3nncn13)C1(CCCCC1)C2	> 20 µM (inactive)	–
O=c1c2c(n3cnnc3n1Cc1ccc(Cl)cc1)-c1ccccc1CC21CCCC1	–	5.47
C=C(C)Cn1c(=O)c2c(n3cnnc13)-c1ccccc1CC21CCCC1	> 20 µM (inactive)	–
CC1(C)Cc2ccccc2-c2c1c(=O)n(Cc1ccccc1)c1nnnn21	> 20 µM (inactive)	–
O=c1[nH]c(NCCCO)nc2c1C1(CCCCC1)Cc1ccccc1-2	> 20 µM (inactive)	–
COc1ccc2c(c1)-c1c(c(=O)n(Cc3ccc(Cl)cc3)c3nncn13)C1(CCCC1)C2	> 20 µM (inactive)	–
Cn1c(=S)[nH]c2c(c1=O)C1(CCCCC1)Cc1ccccc1-2	> 20 µM (inactive)	–
O=c1[nH]c(CN2CCOCC2)nc2c1C1(CCCC1)Cc1ccccc1-2	> 20 µM (inactive)	–
Cc1ccc2c(c1)-c1c(c(=O)n(Cc3ccc(F)cc3)c3nnnn13)C1(CCCCC1)C2	–	5.09
COc1ccc2c(c1)-c1c(c(=O)n(Cc3ccc(Cl)cc3)c3nnnn13)C(C)(C)C2	> 20 µM (inactive)	–
Cc1ccc2c(c1)-c1c(c(=O)n(Cc3ccccc3)c3nnnn13)C(C)(C)C2	–	5.24
COc1ccc(Cn2c(=O)c3c(n4nnnc24)-c2ccccc2CC32CCCC2)cc1	–	6.41
COc1ccc2c(c1)-c1c(c(=O)n(Cc3ccc(Cl)cc3)c3nncn13)C(C)(C)C2	> 20 µM (inactive)	–
O=c1c2c(nc3[nH]ncn13)-c1ccccc1CC21CCCC1	> 20 µM (inactive)	–
COc1ccc2c(c1)-c1c(c(=O)n(Cc3ccccc3)c3nncn13)C(C)(C)C2	> 20 µM (inactive)	–
Cc1ccc2c(c1)-c1c(c(=O)n(Cc3ccccc3)c3nncn13)C(C)(C)C2	> 20 µM (inactive)	–
COc1ccc2c(c1)-c1c(c(=O)n(Cc3ccccc3)c3nnnn13)C1(CCCC1)C2	> 20 µM (inactive)	–
Cn1c(NCCO)nc2c(c1=O)C1(CCCCC1)Cc1ccccc1-2	> 20 µM (inactive)	–
